A short description of assay [1]: reducers of endogenous Her2 protein level, primary screen, SKBR3 breast tumor cells, AlphaScreen, ATP viability (AID 461;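 active = Her2 level under about 52% in both replicate screens, with viability over 70% of control, limit read from the data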;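 for Her2 level: lower value means less Her2 protein in the cells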;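 for viability: percent of carrier control wells set as 100% viability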). As to conditions: 18-24 h, measured here: SKBR3 viability, ATP luminescence, at 10 µM.
In assay [2] the target is Receptor tyrosine-protein kinase erbB-2 (Homo sapiens) (UniProt P04626). The assay is described as above. To be noted: 18-24 h, at 10 µM, stronger effect = lower value.
A short description of assay [3]: SK-BR-3 cell growth inhibitors, pilot screen, 24 h, human (AID 572).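 Note: compound exposure lasted between 18 and 24 h rather than exactly 24 h; 100% = carrier-treated control wells.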 As to conditions: SK-BR-3 viability, CellTiter-Glo luminescence, at 10 µM, stronger effect = lower value.
The nature of assay [4]: HUVEC growth inhibition – cell-based, human, primary screen (AID 575;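 active = viability at or below 30% in both replicate assays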;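 note: 100% = median of untreated cell wells with 0.1% DMSO on each plate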). To be noted: HUVEC proliferation, CellTiter-Glo luminescence, 72 h; at 10 µM; stronger effect = lower value. In short, it runs like this:
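Assay system: Primary human umbilical vein endothelial cells | Quantity: 1250 cells per well | Medium: Supplemented EBM, 2% fetal bovine serum | Detection: CellTiter-Glo luminescence measuring cellular ATP | Read-out: % viability vs DMSO wells | Plate: Collagen-coated 384-well format | Times: 72 h exposure, 37 °C, 5% CO2, 30 min RT equilibration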

A short description of assay [5]: growth inhibitors of H69AR lung tumor, primary screen, human, duplicate replicates (AID 580;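 active = viability at or under a set limit in both replicates, limit being median viability minus 3 SD, cut at about 48% in these data, passing the limit was not always enough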;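 note: 100% = mean luminescence of untreated wells and 0% = no signal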). To be noted: H69AR lung tumor cells viability, ATP luminescence, 72 h; at 10 µM; stronger effect = lower value.
A short description of assay [6]: reversal of MRP1-mediated doxorubicin resistance, pilot screen, H69AR cells, doxorubicin co-treatment (AID 601;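 active = viability loss from added drug above about 55%, and viability with drug at most 40%, in both replicates, limit read from the data, passing the limit was not always enough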). As to conditions: CellTiter-Glo, 72 h, at 10 µM; for differential viability (reversal): stronger effect = higher value.
Assay [7] in a line: 384-well plate pilot, post-Golgi transport modulator project, inhibition of yeast transport mutant growth (AID 636; in the data active = inhibition above about 31%). As to conditions: absorbance 615 nm, about 18 h, stronger effect = higher value.
A short description of assay [8]: growth suppression of yeast trafficking mutant, preliminary HTS, modulators of trafficking downstream of Golgi apparatus project, 1536-format plate, OD 615 nm (AID 637; in the data active = inhibition above about 30%). To be noted: yeast transport mutant growth, absorbance 615 nm, 18 h; stronger effect = higher value.
Setting [9] is: H69AR cells + 2 uM doxorubicin, measured here: viability with 2 uM doxorubicin, stronger effect = lower value.
Setting [10] is: H69AR cells, compound alone cytotoxicity.

Activity calls are given as the source filed them.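 Rule for the calls, unless noted: active = viability at or below 10% of carrier control in both of two separate runs; inconclusive = viability at or below 10% in only one of the two runs; inactive = the rest.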

This is an account of results in PubChem BioAssay.

Chain of Receptor tyrosine-protein kinase erbB-2 (Homo sapiens) (P04626 whole entry, looked up): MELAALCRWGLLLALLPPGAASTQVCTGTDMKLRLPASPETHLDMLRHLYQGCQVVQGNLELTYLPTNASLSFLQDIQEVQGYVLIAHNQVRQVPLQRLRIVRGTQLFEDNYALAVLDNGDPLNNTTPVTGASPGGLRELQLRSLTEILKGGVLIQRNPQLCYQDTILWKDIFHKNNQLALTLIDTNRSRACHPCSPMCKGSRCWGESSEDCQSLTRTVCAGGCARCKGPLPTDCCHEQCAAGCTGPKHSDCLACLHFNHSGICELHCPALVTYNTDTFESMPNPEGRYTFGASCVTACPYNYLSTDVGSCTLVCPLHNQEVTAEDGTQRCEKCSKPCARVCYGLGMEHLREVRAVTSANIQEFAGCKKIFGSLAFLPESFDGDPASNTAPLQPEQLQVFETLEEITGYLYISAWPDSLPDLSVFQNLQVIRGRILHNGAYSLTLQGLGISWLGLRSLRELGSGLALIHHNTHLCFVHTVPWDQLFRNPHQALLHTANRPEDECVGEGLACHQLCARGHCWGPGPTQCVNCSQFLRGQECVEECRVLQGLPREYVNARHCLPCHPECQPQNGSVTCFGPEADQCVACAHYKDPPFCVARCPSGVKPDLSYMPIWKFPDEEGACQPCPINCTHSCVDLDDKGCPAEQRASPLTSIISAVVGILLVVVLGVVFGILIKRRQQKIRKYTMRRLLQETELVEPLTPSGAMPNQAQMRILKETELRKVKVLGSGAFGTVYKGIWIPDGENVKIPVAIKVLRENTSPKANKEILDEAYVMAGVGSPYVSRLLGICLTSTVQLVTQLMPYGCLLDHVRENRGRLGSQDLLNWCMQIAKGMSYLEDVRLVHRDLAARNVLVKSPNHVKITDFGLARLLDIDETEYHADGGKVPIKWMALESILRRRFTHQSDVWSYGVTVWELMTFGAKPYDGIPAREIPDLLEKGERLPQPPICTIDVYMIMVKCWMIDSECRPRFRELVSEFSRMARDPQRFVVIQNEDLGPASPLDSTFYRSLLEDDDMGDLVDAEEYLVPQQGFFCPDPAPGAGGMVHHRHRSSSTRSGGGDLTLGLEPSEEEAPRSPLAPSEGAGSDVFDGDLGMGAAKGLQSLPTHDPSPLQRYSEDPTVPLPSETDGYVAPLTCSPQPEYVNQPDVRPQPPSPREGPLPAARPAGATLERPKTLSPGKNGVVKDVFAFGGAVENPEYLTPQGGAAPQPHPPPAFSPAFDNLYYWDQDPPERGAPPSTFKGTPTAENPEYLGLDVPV

As to `COc1ccc(S(=O)(=O)N(C)CC(=O)N2CCCCC2)cc1Cl`, the viability is 80% in assay [1]; 80% (inactive) in assay [3]; 96.6% (inactive) in assay [4]; 93.5% (inactive) in assay [5]; 87.4% in assay [6] (setting [9]); 93.5% in assay [6] (setting [10]). Also, the Her2 level in assay [2] is 106% (inactive). Also, in assay [6] (H69AR cells + 2 uM doxorubicin), the differential viability (reversal) was 6.07% (inactive). For the same compound, the inhibition was -5.41% (inactive) in assay [7] and 1.8% (inactive) in assay [8].

For `O=C1CCCc2c1cc(C(=O)NCc1ccco1)c(=O)n2-c1ccc(Cl)cc1`, the viability was 88% in assay [1]; 88% (inactive) in assay [3]; 80.8% (inactive) in assay [4]; 93.5% (inactive) in assay [5]; 80.5% in assay [6] (setting [9]); 93.5% in assay [6] (setting [10]). The Her2 level in assay [2] is 110% (inactive). For the same compound, the differential viability (reversal) in assay [6] (H69AR cells + 2 uM doxorubicin) is 13% (inactive). Moreover, the inhibition in assay [7] was -4.8% (inactive); in assay [8] it was -3.39% (inactive).

As to `CC(NS(=O)(=O)c1ccccc1)C(c1cccs1)N1CCN(C)CC1` (stereo not given), the viability was 93.5% in assay [1]; 93.5% (inactive) in assay [3]; 81.1% (inactive) in assay [4]; 94.5% (inactive) in assay [5]; 79.4% in assay [6] (setting [9]); 94.5% in assay [6] (setting [10]). The Her2 level in assay [2] was 79.5% (inactive). The differential viability (reversal) in assay [6] (H69AR cells + 2 uM doxorubicin) is 15% (inactive). Moreover, the inhibition is -5% (inactive) in assay [7] and -6.83% (inactive) in assay [8].

In the case of `O=c1[nH]c(SCc2ccccc2Cl)nc2c1CCCC2`, the viability in assay [1] is 100%; in assay [3], 100% (inactive); in assay [4], 65.4% (inactive); in assay [5] it was 89.5% (inactive); in assay [6] (setting [9]), 92.7%; in assay [6] (setting [10]), 89.5%. For the same compound, in assay [2], the Her2 level was 75.5% (inactive). Besides, in assay [6] (H69AR cells + 2 uM doxorubicin), the differential viability (reversal) was -3.21% (inactive). For the same compound, the inhibition in assay [7] is -5.13% (inactive); in assay [8] it was 0.17% (inactive).

As to `Cc1noc(C)c1CSc1nc2cc(S(=O)(=O)N3CCOCC3)ccc2o1`, the viability in assay [1] was 98.5%; in assay [3] it was 98.5% (inactive); in assay [4] it was 96.7% (inactive); in assay [5] it was 83.6% (inactive); in assay [6] (setting [9]) it was 83.9%; in assay [6] (setting [10]) it was 83.6%. Further, in assay [2], the Her2 level was 93% (inactive). Moreover, the differential viability (reversal) in assay [6] (H69AR cells + 2 uM doxorubicin) was -0.29% (inactive). The results for the inhibition in assay [7] and in assay [8] were -5.48% (inactive) and 5.56% (inactive), respectively.

Consider `COC(=O)c1ccc(NC(=O)CN2C(=O)CSC2=O)cc1`, for which the viability in assay [1] was 104%; in assay [3], 104% (inactive); in assay [4] it was 90.1% (inactive); in assay [5], 106% (inactive); in assay [6] (setting [9]), 94.4%; in assay [6] (setting [10]) it was 106%. Also, the Her2 level in assay [2] is 93% (inactive). Also, the differential viability (reversal) in assay [6] (H69AR cells + 2 uM doxorubicin) was 12% (inactive). Moreover, the inhibition is -4.67% (inactive) in assay [7] and 2.3% (inactive) in assay [8].

Take `COc1ccc(-n2c(SCC#N)nc3ccccc3c2=O)cc1`: the viability in assay [1] was 77%; in assay [3], 77% (inactive); in assay [4] it was 93.5% (inactive); in assay [5], 96.4% (inactive); in assay [6] (setting [9]), 109%; in assay [6] (setting [10]) it was 96.4%. Also, in assay [2], the Her2 level is 106% (inactive). Moreover, the differential viability (reversal) in assay [6] (H69AR cells + 2 uM doxorubicin) was -12.8% (inactive). The inhibition in assay [7] was 5.06% (inactive); in assay [8], 3.28% (inactive).

As to `Cc1ccnc(NC(=O)CCC(=O)N(CC(=O)NC2CCCCC2)c2cccc(C)c2C)c1`, the viability in assay [1] is 92.5%; in assay [3], 92.5% (inactive); in assay [4], 92.1% (inactive); in assay [5], 86.7% (inactive); in assay [6] (setting [9]) it was 94.5%; in assay [6] (setting [10]), 86.7%. For the same compound, the Her2 level in assay [2] is 97.5% (inactive). For the same compound, in assay [6] (H69AR cells + 2 uM doxorubicin), the differential viability (reversal) was -7.79% (inactive). In addition, the inhibition was 0% (inactive) in assay [7] and 22.6% (inactive) in assay [8].

Regarding `CCOC(=O)/C=C1\SCC(=O)N1Cc1ccc(Br)cc1`, the viability was 112% in assay [1]; 112% (inactive) in assay [3]; 79.5% (inactive) in assay [4]; 97.3% (inactive) in assay [5]; 93.3% in assay [6] (setting [9]); 97.3% in assay [6] (setting [10]). Also, the Her2 level in assay [2] is 94% (inactive). Besides, the differential viability (reversal) in assay [6] (H69AR cells + 2 uM doxorubicin) was 3.96% (inactive). The figures for the inhibition in assay [7] and in assay [8] were -7.67% (inactive) and 4.13% (inactive), respectively.

Take `CCOC(=O)c1cnc(SCC)[nH]c1=O`: the viability in assay [1] was 84.5%; in assay [3], 84.5% (inactive); in assay [4] it was 84.4% (inactive); in assay [5], 97% (inactive); in assay [6] (setting [9]), 103%; in assay [6] (setting [10]) it was 97%. In addition, the Her2 level in assay [2] is 101% (inactive). In addition, in assay [6] (H69AR cells + 2 uM doxorubicin), the differential viability (reversal) was -5.68% (inactive). Further, the inhibition was -1.92% (inactive) in assay [7] and -8% (inactive) in assay [8].

For the compound `CN(C)C(CN1C(=O)C2CC=CCC2C1=O)c1cn(C)c2ccccc12` (stereo not given), the viability in assay [1] is 104%; in assay [3], 104% (inactive); in assay [4], 89.9% (inactive); in assay [5] it was 95.4% (inactive); in assay [6] (setting [9]), 88.7%; in assay [6] (setting [10]), 95.4%. Further, the Her2 level in assay [2] was 85.5% (inactive). The differential viability (reversal) in assay [6] (H69AR cells + 2 uM doxorubicin) is 6.72% (inactive). Further, the inhibition in assay [7] was -6.71% (inactive); in assay [8] it was -1.59% (inactive).

With `O=C(O)CCc1ccc(-c2ccc(F)cc2)n1CC(=O)O`, the viability in assay [1] is 94.5%; in assay [3] it was 94.5% (inactive); in assay [4], 106% (inactive); in assay [5], 98% (inactive); in assay [6] (setting [9]) it was 87.2%; in assay [6] (setting [10]) it was 98%. Moreover, the Her2 level in assay [2] was 87% (inactive). Besides, the differential viability (reversal) in assay [6] (H69AR cells + 2 uM doxorubicin) is 10.8% (inactive). Also, the inhibition in assay [7] was -7.12% (inactive); in assay [8], -1.43% (inactive).

As to `CCc1cccc2c(=O)c(C(=O)NCCN3CCOCC3)c[nH]c12`, the viability in assay [1] was 104%; in assay [3], 104% (inactive); in assay [4], 102% (inactive); in assay [5] it was 108% (inactive); in assay [6] (setting [9]), 90%; in assay [6] (setting [10]) it was 108%. Further, the Her2 level in assay [2] is 113% (inactive). The differential viability (reversal) in assay [6] (H69AR cells + 2 uM doxorubicin) is 18.2% (inactive). The inhibition is -5.47% (inactive) in assay [7] and 1.29% (inactive) in assay [8].

Take `COC(=O)c1ccccc1S(=O)(=O)N(CCCN1CCOCC1)Cc1cccs1`: the viability in assay [1] was 111%; in assay [3], 111% (inactive); in assay [4], 91.8% (inactive); in assay [5] it was 89.2% (inactive); in assay [6] (setting [9]) it was 90.2%; in assay [6] (setting [10]) it was 89.2%. Also, the Her2 level in assay [2] was 110% (inactive). In addition, the differential viability (reversal) in assay [6] (H69AR cells + 2 uM doxorubicin) is -0.97% (inactive). Also, the inhibition in assay [7] was -1.45% (inactive); in assay [8], 5.4% (inactive).

On to `COc1ccc(CC(NC(C)=O)C(=O)NC2CCN(C(=O)Nc3ccc(C#N)cc3)CC2)cc1OC` (stereo not given), for which the viability in assay [1] was 93%; in assay [3], 93% (inactive); in assay [4], 117% (inactive); in assay [5], 94.2% (inactive); in assay [6] (setting [9]) it was 97.3%; in assay [6] (setting [10]), 94.2%. Also, in assay [2], the Her2 level was 91.5% (inactive). Also, in assay [6] (H69AR cells + 2 uM doxorubicin), the differential viability (reversal) is -3.13% (inactive). The inhibition in assay [7] was -4.13% (inactive); in assay [8], 2.79% (inactive).

On to `COc1cc(C2C(C#N)=C(N)Oc3cc(N)ccc32)cc(OC)c1OC` (stereo not given), for which the viability is 91.5% in assay [1]; 91.5% (inactive) in assay [3]; 42.1% (inactive) in assay [4]; 32.3% (active) in assay [5]; 61.1% in assay [6] (setting [9]); 32.3% in assay [6] (setting [10]). Moreover, in assay [2], the Her2 level is 75% (inactive). Further, the differential viability (reversal) in assay [6] (H69AR cells + 2 uM doxorubicin) is -28.8% (inactive). For the same compound, the inhibition in assay [7] is -4% (inactive); in assay [8], 8.03% (inactive).
